34 compounds from ChEMBL document CHEMBL1139802, “Pyrazole inhibitors of HMG-CoA reductase: an attempt to dramatically reduce synthetic complexity through minimal analog re-design” (Bioorg Med Chem Lett, 2007) can be followed below.

One test deals with L6. Kind of test: Inhibition of cholesterol synthesis in L6 myocytes. Format: functional, cell-based. The conditions noted are these: Rattus norvegicus.
A short description of test [1]: Inhibition of cholesterol synthesis in rat hepatocytes. Format: functional, cell-based. The note with it: Hepatocyte.
Test [2] addresses T1, 3-hydroxy-3-methylglutaryl-coenzyme A reductase (Rattus norvegicus, UniProt P51639).
T1 sequence (P51639 whole entry): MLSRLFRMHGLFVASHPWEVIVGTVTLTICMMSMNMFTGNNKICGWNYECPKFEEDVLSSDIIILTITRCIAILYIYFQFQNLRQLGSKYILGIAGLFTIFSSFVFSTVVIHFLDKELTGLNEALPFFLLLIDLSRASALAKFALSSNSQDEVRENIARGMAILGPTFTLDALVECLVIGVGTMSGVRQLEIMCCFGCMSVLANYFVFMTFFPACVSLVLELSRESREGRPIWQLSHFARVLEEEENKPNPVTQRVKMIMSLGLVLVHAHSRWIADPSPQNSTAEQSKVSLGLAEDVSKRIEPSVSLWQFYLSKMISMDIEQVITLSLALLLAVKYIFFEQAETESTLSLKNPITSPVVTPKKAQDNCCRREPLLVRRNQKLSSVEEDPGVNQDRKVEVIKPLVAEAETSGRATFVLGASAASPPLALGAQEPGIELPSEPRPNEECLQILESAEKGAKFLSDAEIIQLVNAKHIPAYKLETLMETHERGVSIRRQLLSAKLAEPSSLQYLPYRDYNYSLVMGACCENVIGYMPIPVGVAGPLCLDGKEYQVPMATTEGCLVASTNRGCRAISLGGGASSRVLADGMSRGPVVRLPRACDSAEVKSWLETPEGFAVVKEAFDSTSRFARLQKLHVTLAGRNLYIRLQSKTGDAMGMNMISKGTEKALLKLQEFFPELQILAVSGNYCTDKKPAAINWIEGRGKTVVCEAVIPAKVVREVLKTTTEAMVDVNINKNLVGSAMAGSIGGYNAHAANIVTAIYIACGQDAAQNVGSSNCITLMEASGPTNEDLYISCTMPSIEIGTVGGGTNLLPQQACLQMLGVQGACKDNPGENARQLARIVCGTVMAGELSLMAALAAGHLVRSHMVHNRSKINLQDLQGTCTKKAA
Kind of test: Inhibition of HMG-CoA reductase in rat liver microsomes. On the set-up: species or system Microsome.

In test [3] the test system is Hamster. In words: Inhibition of cholesterol synthesis in hamster at 10 mg/kg, po after 2 to 4 hrs relative to control. Format: functional, Cricetinae. On the set-up: scale not given: the % may be the effect or the level left. In a few lines: (§1)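 Male Syrian Golden hamsters received a single oral 10 mg/kg dose. A bolus of sodium 14C-acetate was given at 2, 3 or 4 h post-dose, giving 2–4, 3–5 and 4–6 h windows. Label incorporated into plasma cholesterol was measured over the following 2 h. Results are reported as percent change in incorporation relative to vehicle-dosed animals.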

Test [4] has as its system Hamster. Kind of test: Inhibition of cholesterol synthesis in hamster at 10 mg/kg, po after 4 to 6 hrs relative to control. On the set-up: scale not given: the % may be the effect or the level left. Type of test: functional, Cricetinae. The gist of the method:
as §1

As for `CC(C)c1c(C(=O)NCCc2ccccc2)nn(-c2ccc(F)cc2)c1OC[C@@H](O)C[C@@H](O)CC(=O)O`, the IC50 with L6 is 760 nM; in test [1] it was 14 nM; in test [2], 15 nM.
Turning to `CC(C)c1c(C(=O)NCc2ccccn2)nn(-c2ccc(F)cc2)c1OC[C@@H](O)C[C@@H](O)CC(=O)O`, the IC50 turned out to be 7.5 nM in test [1] and 25 nM in test [2].
Consider `Cc1ccc(CN(C)C(=O)c2nn(-c3ccc(F)cc3)c(OC[C@@H](O)C[C@@H](O)CC(=O)O)c2C(C)C)cc1`, for which the values for the IC50 (in the test with L6; in test [1]; in test [2]) were 1250 nM, 1.2 nM and 37 nM, respectively.
As to `CC(C)c1c(C(=O)N(C)Cc2cccc(F)c2)nn(-c2ccc(F)cc2)c1CC[C@@H](O)C[C@@H](O)CC(=O)O`, the IC50 in the test with L6 turned out to be 1900 nM; in test [1] it was 0.16 nM; in test [2] it was 4.1 nM. The Activity was -66% with Hamster [3] and -12% in the test on Hamster [4].
For `CC(C)c1c(C(=O)N2CCC[C@H](c3ccccc3)C2)nn(-c2ccc(F)cc2)c1OC[C@@H](O)C[C@@H](O)CC(=O)O`, the IC50 in the test with L6 is 1110 nM; in test [1] it was 1.5 nM; in test [2] it was 4.8 nM. The Activity in the test with Hamster [3] is given as -15%.
For the compound `COc1cccc(CN(C)C(=O)c2nn(-c3ccc(F)cc3)c(OC[C@@H](O)C[C@@H](O)CC(=O)O)c2C(C)C)c1`, the IC50 in the test with L6 was determined as 9460 nM; in test [1], 1.6 nM; in test [2], 21 nM. Moreover, in the test on Hamster [4], the Activity stood at 53%.
With `CCOc1cccc(CN(C)C(=O)c2nn(-c3ccc(F)cc3)c(OC[C@@H](O)C[C@@H](O)CC(=O)O)c2C(C)C)c1`, the IC50 was 3550 nM in the test on L6, 2.8 nM in test [1] and 16 nM in test [2].
In the case of `COc1ccccc1CNC(=O)c1nn(-c2ccc(F)cc2)c(OC[C@@H](O)C[C@@H](O)CC(=O)O)c1C(C)C`, the results for the IC50 in test [1] and in test [2] were 83 nM and 22 nM, respectively.
Consider `COc1ccc(CNC(=O)c2nn(-c3ccc(F)cc3)c(OC[C@@H](O)C[C@@H](O)CC(=O)O)c2C(C)C)cc1`, for which the figures for the concentration for half-maximal inhibition (IC50) in test [1] and in test [2] were 37 nM and 12 nM, respectively.
On to `Cc1ccccc1CNC(=O)c1nn(-c2ccc(F)cc2)c(OC[C@@H](O)C[C@@H](O)CC(=O)O)c1C(C)C`, for which the IC50 is 2850 nM with L6, 0.88 nM in test [1] and 17 nM in test [2]. In the test on Hamster [4], the Activity is reported as 39%.
With `Cc1cccc(CN(C)C(=O)c2nn(-c3ccc(F)cc3)c(OC[C@@H](O)C[C@@H](O)CC(=O)O)c2C(C)C)c1`, the IC50 with L6 is 18500 nM; in test [1], 2.5 nM; in test [2] it was 37 nM.
For `CC(C)c1nc(N(C)S(C)(=O)=O)nc(-c2ccc(F)cc2)c1/C=C/[C@@H](O)C[C@@H](O)CC(=O)O` [ROSUVASTATIN], the IC50 turned out to be 210 nM in the test with L6, 0.23 nM in test [1] and 2.1 nM in test [2]. The Activity in the test on Hamster [3] is on record as -76%; in the test with Hamster [4], -46%.
Turning to `Cc1ccc(CNC(=O)c2nn(-c3ccc(F)cc3)c(OC[C@@H](O)C[C@@H](O)CC(=O)O)c2C(C)C)cc1`, the IC50 in the test with L6 came out at 2110 nM; in test [1], 1.8 nM; in test [2], 15 nM. The Activity in the test on Hamster [3] was -30%; in the test on Hamster [4] it was 9%.
Regarding `COc1cccc(CNC(=O)c2nn(-c3ccc(F)cc3)c(OC[C@@H](O)C[C@@H](O)CC(=O)O)c2C(C)C)c1`, the IC50 with L6 was determined as 8750 nM; in test [1], 8.4 nM; in test [2], 16 nM. Also, the Activity in the test with Hamster [4] was 37%.
Turning to `CCN(Cc1ccccc1)C(=O)c1nn(-c2ccc(F)cc2)c(OC[C@@H](O)C[C@@H](O)CC(=O)O)c1C(C)C`, the IC50 with L6 worked out at 2660 nM; in test [1], 4.7 nM; in test [2], 14 nM.
Consider `CC(C)c1c(C(=O)NCc2ccccc2)nn(-c2ccc(F)cc2)c1OC[C@@H](O)C[C@@H](O)CC(=O)O`, for which the IC50 in the test with L6 amounted to 880 nM; in test [1], 14 nM; in test [2], 3.8 nM. Also, in the test with Hamster [4], the Activity was 41%.
On to `CC(C)c1c(C(=O)NCc2cccc(Cl)c2)nn(-c2ccc(F)cc2)c1OC[C@@H](O)C[C@@H](O)CC(=O)O`, for which the IC50 turned out to be 9.9 nM in test [1] and 5.4 nM in test [2].
Consider `CC(C)c1c(C(=O)N(C)Cc2cccc(F)c2F)nn(-c2ccc(F)cc2)c1OC[C@@H](O)C[C@@H](O)CC(=O)O`, for which the IC50 in the test with L6 amounted to 860 nM; in test [1], 2.8 nM; in test [2] it was 14 nM.
Take `CC(C)c1c(C(=O)N(C)Cc2cccc(C(F)(F)F)c2)nn(-c2ccc(F)cc2)c1OC[C@@H](O)C[C@@H](O)CC(=O)O`: the results for the IC50 in test [1] and in test [2] were 12 nM and 31 nM, respectively.
On to `CC(C)c1c(C(=O)NCc2cccc(F)c2F)nn(-c2ccc(F)cc2)c1OC[C@@H](O)C[C@@H](O)CC(=O)O`, for which the IC50 in the test on L6 turned out to be 120 nM; in test [1] it was 19 nM; in test [2] it was 2 nM.
In the case of `CC(C)c1c(C(=O)N(C)Cc2ccc(F)cc2)nn(-c2ccc(F)cc2)c1OC[C@@H](O)C[C@@H](O)CC(=O)O`, the IC50 was determined as 2800 nM with L6, 3.8 nM in test [1] and 18 nM in test [2]. Besides, in the test with Hamster [4], the Activity was determined as 91%.
With `COc1cc(CN(C)C(=O)c2nn(-c3ccc(F)cc3)c(OC[C@@H](O)C[C@@H](O)CC(=O)O)c2C(C)C)cc(OC)c1`, the IC50 in test [1] is 7.1 nM; in test [2] it was 43 nM.
For `CC(C)c1c(C(=O)N2CCCCC2)nn(-c2ccc(F)cc2)c1OC[C@@H](O)C[C@@H](O)CC(=O)O`, the figures for the IC50 (with L6; in test [1]; in test [2]) were 32200 nM, 3.8 nM and 47 nM, respectively.
For `CC(C)c1c(C(=O)N(C)Cc2ccccc2)nn(-c2ccc(F)cc2)c1CC[C@@H](O)C[C@@H](O)CC(=O)O`, the IC50 worked out at 2870 nM in the test with L6, 0.31 nM in test [1] and 6.2 nM in test [2]. Also, the Activity is listed as -61% with Hamster [3] and -16% with Hamster [4].
`CC(C)c1c(C(=O)NCC2CCCCC2)nn(-c2ccc(F)cc2)c1OC[C@@H](O)C[C@@H](O)CC(=O)O`: the IC50 in test [1] is 56 nM; in test [2] it was 17 nM.
As for `Cc1cccc(CNC(=O)c2nn(-c3ccc(F)cc3)c(OC[C@@H](O)C[C@@H](O)CC(=O)O)c2C(C)C)c1`, the figures for the IC50 (in the test on L6; in test [1]; in test [2]) were 280 nM, 0.99 nM and 4.9 nM, respectively.
Take `Cc1ccc(CNC(=O)c2nn(-c3ccc(F)cc3)c(CC[C@@H](O)C[C@@H](O)CC(=O)O)c2C(C)C)cc1`: the IC50 in the test with L6 was found to be 800 nM; in test [1] it was 1.1 nM; in test [2], 2.5 nM. For the same compound, the Activity in the test on Hamster [3] is listed as -74%; in the test with Hamster [4] it was -15%.
Take `CC(C)c1c(C(=O)NCc2ccc(Cl)cc2)nn(-c2ccc(F)cc2)c1OC[C@@H](O)C[C@@H](O)CC(=O)O`: the half-maximal inhibitory concentration (IC50) in test [1] was 44 nM; in test [2], 6.7 nM.
With `CC(C)c1c(C(=O)N(C)Cc2cccc(F)c2)nn(-c2ccc(F)cc2)c1OC[C@@H](O)C[C@@H](O)CC(=O)O`, the IC50 with L6 is 2470 nM; in test [1] it was 1.9 nM; in test [2], 14 nM. Also, the Activity with Hamster [3] is reported as -41%; with Hamster [4], -1%.
Regarding `CCCCNC(=O)c1nn(-c2ccc(F)cc2)c(OC[C@@H](O)C[C@@H](O)CC(=O)O)c1C(C)C`, the IC50 in test [1] is 39 nM; in test [2], 76 nM.
For `CC(C)c1c(C(=O)N2CCCC2c2ccccc2)nn(-c2ccc(F)cc2)c1OC[C@@H](O)C[C@@H](O)CC(=O)O` (some centres not stated), the IC50 with L6 came to 4340 nM; in test [1], 8 nM; in test [2], 14 nM.
Consider `CC(C)c1c(C(=O)N(C)Cc2ccccc2)nn(-c2ccc(F)cc2)c1OC[C@@H](O)C[C@@H](O)CC(=O)O`, for which the IC50 worked out at 6720 nM with L6, 1.1 nM in test [1] and 5.2 nM in test [2]. The figures for the Activity with Hamster [3] and with Hamster [4] were -49% and 26%, respectively.
Turning to `CC(C)c1c(C(=O)NCc2ccccc2Cl)nn(-c2ccc(F)cc2)c1OC[C@@H](O)C[C@@H](O)CC(=O)O`, the IC50 in the test on L6 is 8450 nM; in test [1], 76 nM; in test [2] it was 9.5 nM.
Consider `CC(C)c1c(C(=O)N(C)[C@H](C)c2ccccc2)nn(-c2ccc(F)cc2)c1OC[C@@H](O)C[C@@H](O)CC(=O)O`, for which the results for the IC50 in test [1] and in test [2] were 11 nM and 21 nM, respectively.
